# Assay results published in publication PMC5372383 (Nature, 2017).
# Assays:
# leukaemia cell lines = assay type: cell-based, human; conditions: shENL vs shNT, MLL-rearranged leukaemia cells, n = 3
# Procedure, shortened: (§1)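 MLL-rearranged leukaemia lines were grown in RPMI with 10% FBS, 2 mM L-glutamine, penicillin/streptomycin and plasmocin. Cells were transduced with sgRNAs (MOLM-13) or shNT/shENL shRNAs (panel) by spin infection (1500 rcf, 35°C, 90 min), then selected or sorted 48 h post infection. They were exposed to JQ1 or DMSO, and viability was read by CellTiter-Glo luminescence. MOLM-13 proliferation was normalised to DMSO.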
# U2OS cells = assay: JQ1 proliferation in U2OS cells; assay type: cell-based, human; conditions: GFP, AF9 or ENL sgRNAs, n = 5
# Procedure, shortened: (§2)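 HeLa and U2OS cells were kept in DMEM with 10% FBS, 2 mM L-glutamine, penicillin/streptomycin and plasmocin. They were transduced with GFP, AF9 or ENL sgRNAs by spin infection at 1500 rcf, 35°C for 90 min, then selected or sorted 48 h after infection. Cells were treated with JQ1, and viability was measured by CellTiter-Glo luminescence.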
# HeLa cells = assay: JQ1 proliferation in HeLa cells; assay type: cell-based, human; conditions: GFP, AF9 or ENL sgRNAs, n = 5
# Procedure, shortened: as §2
# MOLM-13 cells = assay: JQ1 proliferation / viability; assay type: cell-based, human; conditions: MOLM-13, sgRNA depletion; proliferation normalized to DMSO, n = 5
# Procedure, shortened: as §1
# iCas9-MOLM-13 cells = assay: RNA-seq of JQ1-treated iCas9-MOLM-13 cells; assay type: cell-based, human; conditions: iCas9-MOLM-13, 50 nM JQ1 24 h vs DMSO
# [1] = target: ENL YEATS mutants (alanine mutation of the “R-Kac”-binding residues), ITC; assay: ITC
Molecule,JQ1 sensitivity on ENL silencing (leukaemia cell lines),"JQ1 sensitivity on ENL silencing, U2OS (U2OS cells)","JQ1 sensitivity on ENL silencing, HeLa (HeLa cells)",sensitivity to JQ1 on depletion of ENL or other SEC components (MOLM-13 cells),"JQ1-induced transcriptional changes on ENL depletion, including MYC (iCas9-MOLM-13 cells)",fold affinity drop against the wild type [1] [fold]
Cc1sc2c(c1C)C(c1ccc(Cl)cc1)=N[C@@H](CC(=O)OC(C)(C)C)c1nnc(C)n1-2 [JQ1],Increased JQ1 sensitivity,not in HeLa or U2OS cells,not in HeLa,sensitized MOLM-13 cells,markedly enhanced JQ1-induced transcriptional changes,
H3_(17–28)K27ac peptide (from UniProt P68431 18-29),,,,,,2.3
